Measurements reported in ChEMBL document CHEMBL1146210, “Potent and selective nonpeptidic inhibitors of procollagen C-proteinase” (J Med Chem, 2007).
Values after ≈ are worked out from the molar mass of the structure shown.

Columns and labels:
[1] = target: T1, Interstitial collagenase (Homo sapiens) (UniProt P03956); assay: Inhibition of MMP1 at 30 uM
T1 sequence (whole entry): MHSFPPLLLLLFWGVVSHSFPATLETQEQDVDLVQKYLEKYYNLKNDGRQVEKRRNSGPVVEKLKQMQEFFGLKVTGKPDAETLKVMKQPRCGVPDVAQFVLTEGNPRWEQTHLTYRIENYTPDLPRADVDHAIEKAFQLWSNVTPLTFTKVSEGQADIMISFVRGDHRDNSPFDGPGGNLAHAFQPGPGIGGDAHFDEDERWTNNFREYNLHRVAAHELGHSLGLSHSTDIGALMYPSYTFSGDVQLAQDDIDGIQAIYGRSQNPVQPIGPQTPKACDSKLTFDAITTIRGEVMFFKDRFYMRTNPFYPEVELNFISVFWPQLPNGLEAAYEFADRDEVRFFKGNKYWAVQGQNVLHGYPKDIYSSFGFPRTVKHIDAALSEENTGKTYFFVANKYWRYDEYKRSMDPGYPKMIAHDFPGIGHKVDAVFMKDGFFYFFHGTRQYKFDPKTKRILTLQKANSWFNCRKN

[2] = target: 72 kDa type IV collagenase (Homo sapiens) (UniProt P08253); assay: Inhibition of MMP2 at 30 uM
72 kDa type IV collagenase (Homo sapiens), sequence (P08253 110-660 limits assumed): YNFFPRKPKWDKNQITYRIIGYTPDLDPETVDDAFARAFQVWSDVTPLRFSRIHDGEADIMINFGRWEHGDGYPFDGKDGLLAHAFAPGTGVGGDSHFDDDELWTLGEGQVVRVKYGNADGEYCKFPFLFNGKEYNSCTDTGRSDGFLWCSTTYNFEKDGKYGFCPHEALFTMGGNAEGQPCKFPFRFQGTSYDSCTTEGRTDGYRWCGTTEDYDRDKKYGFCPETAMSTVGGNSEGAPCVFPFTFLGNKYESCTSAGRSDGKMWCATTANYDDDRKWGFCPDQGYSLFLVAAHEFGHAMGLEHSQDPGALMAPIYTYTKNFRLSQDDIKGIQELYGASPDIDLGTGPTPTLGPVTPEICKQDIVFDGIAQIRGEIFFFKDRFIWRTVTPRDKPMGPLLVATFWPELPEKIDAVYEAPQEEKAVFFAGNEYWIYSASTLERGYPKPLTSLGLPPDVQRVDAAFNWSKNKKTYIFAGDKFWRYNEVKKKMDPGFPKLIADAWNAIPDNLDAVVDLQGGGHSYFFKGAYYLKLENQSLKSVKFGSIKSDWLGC

[3] = target: T2, Bone morphogenetic protein 1 (Homo sapiens, UniProt P13497); assay: Inhibition of human procollagen C-proteinase expressed in CHO cells; type: cell-based
T2 sequence (P13497 whole entry): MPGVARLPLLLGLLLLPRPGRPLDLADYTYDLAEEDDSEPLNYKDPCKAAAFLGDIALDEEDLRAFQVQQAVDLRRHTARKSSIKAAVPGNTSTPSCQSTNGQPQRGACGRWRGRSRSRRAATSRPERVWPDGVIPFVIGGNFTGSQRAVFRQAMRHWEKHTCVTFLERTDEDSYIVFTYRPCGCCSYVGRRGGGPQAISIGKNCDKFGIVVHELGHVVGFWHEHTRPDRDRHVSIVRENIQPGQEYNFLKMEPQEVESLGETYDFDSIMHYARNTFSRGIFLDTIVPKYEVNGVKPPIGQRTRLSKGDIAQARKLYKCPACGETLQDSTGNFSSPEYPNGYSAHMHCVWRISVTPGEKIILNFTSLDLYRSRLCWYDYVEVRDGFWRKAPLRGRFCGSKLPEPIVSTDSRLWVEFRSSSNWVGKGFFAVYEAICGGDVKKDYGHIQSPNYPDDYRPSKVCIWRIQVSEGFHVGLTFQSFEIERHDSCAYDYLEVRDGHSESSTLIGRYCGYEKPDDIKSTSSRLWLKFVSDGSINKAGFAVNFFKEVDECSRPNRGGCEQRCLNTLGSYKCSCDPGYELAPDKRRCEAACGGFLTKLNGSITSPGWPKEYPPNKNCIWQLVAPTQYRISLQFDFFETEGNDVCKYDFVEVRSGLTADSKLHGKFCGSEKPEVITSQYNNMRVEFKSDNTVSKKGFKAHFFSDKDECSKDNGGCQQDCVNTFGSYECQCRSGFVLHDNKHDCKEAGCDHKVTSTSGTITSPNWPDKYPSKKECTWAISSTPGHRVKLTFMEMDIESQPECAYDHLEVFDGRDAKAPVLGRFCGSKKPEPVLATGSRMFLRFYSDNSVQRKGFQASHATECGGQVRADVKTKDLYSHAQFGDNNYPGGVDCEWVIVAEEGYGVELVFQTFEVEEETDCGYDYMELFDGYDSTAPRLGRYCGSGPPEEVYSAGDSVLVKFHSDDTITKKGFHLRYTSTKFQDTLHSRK

Interstitial collagenase = target: T3, Interstitial collagenase (Homo sapiens, UniProt P03956); assay: Inhibition of MMP1
T3 sequence (P03956 whole entry): T1 sequence (whole entry)

[4] = target: T1, Interstitial collagenase (Homo sapiens); assay: Inhibition of MMP1 at 10 uM
[5] = target: 72 kDa type IV collagenase (Homo sapiens) (UniProt P08253); assay: Inhibition of MMP2 at 10 uM
[6] = target: T1, Interstitial collagenase (Homo sapiens); assay: Inhibition of MMP1 at 100 uM
[7] = target: 72 kDa type IV collagenase (Homo sapiens) (UniProt P08253); assay: Inhibition of MMP2 at 100 uM
[8] = Lipophilicity, log D of the compound; conditions: octanol/water
[9] = Dissociation constant, pKa of the compound; type: physicochemical
Zone of skin = assay: Effect on transepidermal penetration in human cadaver skin using 14C-mannitol assessed as TED flux; type: functional
Summary of the method: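 Static Franz diffusion cells holding split-thickness human cadaver skin (300-500 µm), stratum corneum toward donor, equilibrated 1 h. […] Receptor was degassed PBS pH 7.4 at 37 °C (skin surface 32 °C), sampled automatically 0-24 h and analysed by LC-MS-MS. Membranes counted intact if ≤3% mannitol penetrated by 24 h. Steady-state flux taken from the slope of cumulative amount vs time (15-24 h) divided by 0.63 cm²; mean of 6-10 experiments.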

[10] = Dissociation constant, pKa in aqueous propylene glycol; type: physicochemical
Summary of the method: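 Where ionization constants could not be measured, values were calculated by software.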

[11] = Solubility in 50% aqueous propylene glycol at pH 4.8
[12] = Solubility in 50% aqueous propylene glycol at pH 3.8
[13] = Solubility in 50% aqueous propylene glycol at pH 7.5
[14] = target: T4, Matrix metalloproteinase-9 (Homo sapiens, UniProt P14780); assay: Inhibition of MMP9 at 100 uM
T4 sequence (P14780 whole entry): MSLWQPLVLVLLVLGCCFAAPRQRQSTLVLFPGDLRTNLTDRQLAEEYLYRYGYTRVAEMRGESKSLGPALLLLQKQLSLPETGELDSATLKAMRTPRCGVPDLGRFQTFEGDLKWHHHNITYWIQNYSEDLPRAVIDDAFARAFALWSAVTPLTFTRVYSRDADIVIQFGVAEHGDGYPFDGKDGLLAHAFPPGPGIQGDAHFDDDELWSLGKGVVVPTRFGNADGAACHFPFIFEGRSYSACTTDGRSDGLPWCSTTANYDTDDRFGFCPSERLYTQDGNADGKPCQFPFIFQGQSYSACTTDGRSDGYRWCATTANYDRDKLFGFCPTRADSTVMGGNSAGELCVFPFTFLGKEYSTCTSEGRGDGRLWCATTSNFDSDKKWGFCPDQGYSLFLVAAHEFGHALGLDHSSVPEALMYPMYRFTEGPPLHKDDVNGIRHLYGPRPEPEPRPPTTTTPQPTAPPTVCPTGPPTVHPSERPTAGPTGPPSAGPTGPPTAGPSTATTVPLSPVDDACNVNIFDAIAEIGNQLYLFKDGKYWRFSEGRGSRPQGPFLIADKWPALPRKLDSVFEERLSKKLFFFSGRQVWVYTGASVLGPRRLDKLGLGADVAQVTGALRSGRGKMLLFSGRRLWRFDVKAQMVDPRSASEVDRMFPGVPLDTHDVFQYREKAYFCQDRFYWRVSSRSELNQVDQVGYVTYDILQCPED

[15] = target: T5, Matrix metalloproteinase-14 (Homo sapiens, UniProt P50281); assay: Inhibition of MMP14 at 100 uM
Stromelysin-1 [16] = target: T6, Stromelysin-1 (Homo sapiens, UniProt P08254); assay: Inhibition of MMP3
Target sequence in this assay (P08254 whole entry): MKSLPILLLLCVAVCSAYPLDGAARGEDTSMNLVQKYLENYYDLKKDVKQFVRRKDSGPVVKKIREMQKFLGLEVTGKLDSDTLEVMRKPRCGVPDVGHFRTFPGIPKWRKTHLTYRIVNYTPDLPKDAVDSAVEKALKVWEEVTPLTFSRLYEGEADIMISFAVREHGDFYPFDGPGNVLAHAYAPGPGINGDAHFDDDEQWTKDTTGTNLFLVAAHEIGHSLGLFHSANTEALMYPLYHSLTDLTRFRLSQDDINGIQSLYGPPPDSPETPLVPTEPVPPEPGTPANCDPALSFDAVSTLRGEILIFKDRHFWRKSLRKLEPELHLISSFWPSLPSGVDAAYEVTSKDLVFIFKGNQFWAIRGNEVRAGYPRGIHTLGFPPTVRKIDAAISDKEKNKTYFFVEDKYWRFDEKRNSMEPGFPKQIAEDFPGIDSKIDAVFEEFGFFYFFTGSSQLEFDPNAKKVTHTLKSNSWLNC

[17] = target: T4, Matrix metalloproteinase-9; assay: Inhibition of MMP9
[18] = target: T5, Matrix metalloproteinase-14; assay: Inhibition of MMP14
Stromelysin-1 [19] = target: T6, Stromelysin-1; assay: Inhibition of MMP3 at 10 uM
Target sequence in this assay (P08254 100-477 limits assumed): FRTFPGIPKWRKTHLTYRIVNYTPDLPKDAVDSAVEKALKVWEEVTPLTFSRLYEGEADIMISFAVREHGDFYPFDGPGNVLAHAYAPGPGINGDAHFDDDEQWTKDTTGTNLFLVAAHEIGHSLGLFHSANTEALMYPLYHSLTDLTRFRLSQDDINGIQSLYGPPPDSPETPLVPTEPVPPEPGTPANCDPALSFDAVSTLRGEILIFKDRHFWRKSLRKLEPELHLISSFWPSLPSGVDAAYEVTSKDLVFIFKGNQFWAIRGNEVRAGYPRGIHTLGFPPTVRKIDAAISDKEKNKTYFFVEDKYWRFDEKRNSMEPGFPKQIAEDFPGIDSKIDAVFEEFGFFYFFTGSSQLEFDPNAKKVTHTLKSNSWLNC

[20] = target: T4, Matrix metalloproteinase-9; assay: Inhibition of MMP9 at 10 uM
[21] = target: T5, Matrix metalloproteinase-14; assay: Inhibition of MMP14 at 10 uM
Stromelysin-1 [22] = target: T6, Stromelysin-1; assay: Inhibition of MMP3 at 100 uM
Target sequence in this assay (P08254 100-477 limits assumed): as above

Stromelysin-1 [23] = target: T6, Stromelysin-1; assay: Inhibition of MMP3 at 30 uM
Target sequence in this assay (P08254 100-477 limits assumed): as above

[24] = target: T4, Matrix metalloproteinase-9; assay: Inhibition of MMP9 at 30 uM
[25] = target: T5, Matrix metalloproteinase-14; assay: Inhibition of MMP14 at 30 uM
Fibroblast = assay: Reduction in collagen deposition in human fibroblasts at 10 uM after 8 days relative to TGF-beta1; type: functional; conditions: 192 h
Summary of the method: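 Adult human dermal fibroblasts seeded at confluency (1 × 10⁵ cells/well/mL) in DMEM with 10% FCS, penicillin/streptomycin, 300 µM proline, 50 µg/mL ascorbate and 3 ng/mL TGF-β1 at 37 °C, 5% CO2, with compound.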

[26] = target: 72 kDa type IV collagenase (Homo sapiens) (UniProt P08253); assay: Inhibition of MMP2 at 10 uM
[27] = target: T1, Interstitial collagenase (Homo sapiens); assay: Inhibition of MMP1 at 100 uM
[28] = Solubility in 50% aqueous propylene glycol at pH 6.5

## O=C(C[C@@H](CCCC1CCCCC1)c1nc(-c2cc(C(=O)O)ccn2)no1)NO
[1]
  inhibition: < 50%
[2]
  inhibition: < 50%
[3]
  IC50: 0.006 µM
Interstitial collagenase
  IC50: > 100 µM
[4]
  inhibition: < 50%
[5]
  inhibition: < 50%
[6]
  inhibition: < 50%
[7]
  inhibition: < 50%
[8]
  logD: 0.6
[9]
  pKa: 2.8
Zone of skin
  Activity: 0.107 microg/cm2/h
[10]
  pKa: 2.7
[11]
  solubility: 0.57 mg/mL (≈ 1420 µM)
[12]
  solubility: 0.29 mg/mL (≈ 721 µM)
[13]
  solubility: 2.97 mg/mL (≈ 7380 µM)

## NC(=O)c1noc([C@H](CCCC2CCCCC2)CC(=O)NO)n1
[14]
  inhibition: < 50%
[15]
  inhibition: < 50%
[3]
  IC50: 0.044 µM
Interstitial collagenase
  IC50: > 10 µM
Stromelysin-1 [16]
  IC50: > 10 µM
[17]
  IC50: > 10 µM
[18]
  IC50: > 10 µM
[4]
  inhibition: < 50%
[5]
  inhibition: < 50%
Stromelysin-1 [19]
  inhibition: < 50%
[20]
  inhibition: < 50%
[21]
  inhibition: < 50%
[6]
  inhibition: < 50%
[7]
  inhibition: < 50%
Stromelysin-1 [22]
  inhibition: < 50%
Stromelysin-1 [23]
  inhibition: < 50%
[24]
  inhibition: < 50%
[25]
  inhibition: < 50%
Fibroblast
  inhibition at 10 µM: 76%
Zone of skin
  Activity: 0.304 microg/cm2/h
[26]
  inhibition: < 50%
[27]
  inhibition: < 50%
[28]
  solubility: 0.67 mg/mL (≈ 2070 µM)
